In ChEMBL document CHEMBL1145999, “Synthesis and Ca2+-mobilizing activity of purine-modified mimics of adenophostin A: a model for the adenophostin-Ins(1,4,5)P3 receptor interaction” (J Med Chem, 2003):

Tests used:
[1] = Hill coefficient was determined; type: functional
Method in brief: (§1)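 Permeabilized rat hepatocytes loaded with 45Ca2+ to steady state for 5 min at 37 °C in cytosol-like medium (pH 7.0, free Ca2+ 200 nM) with ATP 1.5 mM, creatine phosphate/creatine phosphokinase and FCCP 10 µM. Thapsigargin 1.25 µM added; 30 s later, agonist for 60 s; store 45Ca2+ measured by rapid filtration. Four-parameter logistic fit gave maximal response, EC50, Hill slope. Means ± SEM.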

Rattus norvegicus [2] = species on record: Rattus norvegicus; test: Effective concentration causing half-maximal [Ca2+] release in rat hepatocytes; type: functional; conditions: Hepatocyte; method in brief: as §1
Rattus norvegicus [3] = species on record: Rattus norvegicus; test: The % of actively accumulated [Ca2+] released by a maximally effective concentration of the compound; type: functional; method in brief: as §1
Rattus norvegicus [4] = species on record: Rattus norvegicus; test: Potency for [Ca2+] release in rat hepatocytes with respect to compound 2; conditions: Hepatocyte

SMILES | Hill slope [1] | EC50 (Rattus norvegicus [2]) [nM] | Max response (Rattus norvegicus [3]) [%] | relative potency (Rattus norvegicus [4])
COc1ncnc2c1ncn2C1O[C@H](CO)[C@H](O[C@@H]2OC(CO)[C@H](OP(=O)(O)O)C(OP(=O)(O)O)[C@@H]2O)[C@@H]1OP(=O)(O)O (some centres not stated) | 3.8 | 19 | 34 | 0.57
CN(C)c1ncnc2c1ncn2C1O[C@H](CO)[C@H](O[C@@H]2OC(CO)[C@H](OP(=O)(O)O)C(OP(=O)(O)O)[C@@H]2O)[C@@H]1OP(=O)(O)O (some centres not stated) | 2.1 | 19 | 39 | 0.82
CNc1ncnc2c1ncn2C1O[C@H](CO)[C@H](O[C@@H]2OC(CO)[C@H](OP(=O)(O)O)C(OP(=O)(O)O)[C@@H]2O)[C@@H]1OP(=O)(O)O (some centres not stated) | 2.1 | 13 | 37 | 0.8
Nc1ncnc2c1ncn2C1O[C@H](CO)[C@H](O[C@@H]2OC(CO)[C@H](OP(=O)(O)O)C(OP(=O)(O)O)[C@@H]2O)[C@@H]1OP(=O)(O)O (some centres not stated) | 2.4 | 14 | 35 | 1
O=P(O)(O)OC1[C@@H](OP(=O)(O)O)C(CO)O[C@@H](O[C@@H]2[C@H](OP(=O)(O)O)C(n3cnc4c(NC5CCCCC5)ncnc43)O[C@@H]2CO)[C@H]1O (some centres not stated) | 2.3 | 25 | 45 | 0.56
O=P(O)(O)OC1[C@@H](OP(=O)(O)O)C(CO)O[C@@H](O[C@@H]2[C@H](OP(=O)(O)O)C(n3cnc4c(NC5CCCC5)ncnc43)O[C@@H]2CO)[C@H]1O (some centres not stated) | 2.2 | 13 | 35 | 0.77
O=P(O)(O)O[C@@H]1[C@H](O)[C@H](O)[C@@H](OP(=O)(O)O)[C@H](OP(=O)(O)O)[C@H]1O [INS(1,4,5)P3] | 2.3 | 185 | 35 | 0.08
CNc1nc(OC)nc2c1ncn2C1O[C@H](CO)[C@H](O[C@@H]2OC(CO)[C@H](OP(=O)(O)O)C(OP(=O)(O)O)[C@@H]2O)[C@@H]1OP(=O)(O)O (some centres not stated) | 8.8 | 82 | 34 | 0.17
